Data set [1] concerns HeLa. The experiment in a line: Cell cycle arrest in human HeLa cells assessed as accumulation at S phase after 24 hrs by propidium iodide staining-based flow cytometric analysis (reference value: 12.2%). In kind it is functional. In short, it runs like this: (§1)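 HeLa cells (1 × 10^6, exponential growth) exposed to compound for 24 or 48 h; collected, fixed in ice-cold 70% ethanol, stored at 4°C, rinsed in PBS, stained with 40 μg/ml propidium iodide plus RNase A; DNA content by flow cytometry, cell-cycle subpopulations as percentages. Tested at 0.3, 1, 2.5 and 5 μM (24 h).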
On the technique in general: Flow cytometry measures light scatter and fluorescence of single cells or particles in a stream.

The test system of data set [2] is HeLa. The data set can be described thus: Cell cycle arrest in human HeLa cells assessed as accumulation at G2/M phase at 1 uM after 24 hrs by propidium iodide staining-based flow cytometric analysis (reference value: 29.2%). In kind it is functional. In short, it runs like this:
as §1

Data set [3] can be described thus: Cellular uptake in human HeLa cell cytoplasmic vesicles at 2 to 5 uM after 6 hrs by bright field microscopic analysis. In kind it is ADME, cell-based. In short, it runs like this:
(§2)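 HeLa cells seeded on coverglass overnight, treated with 0, 2 or 5 μM for 6 h (DMSO control), fixed 10 min in 4% paraformaldehyde at room temperature. Bright-field images under visible light; NIR fluorescence by confocal microscopy with 633 nm excitation and 715–785 nm long-pass emission.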

For data set [4], the target named is Protein arginine N-methyltransferase 3 (Homo sapiens, UniProt O60678). The data set can be described thus: Inhibition of His6X-tagged PRMT3 expressed in Escherichia coli BL21(DE3) cells using [14C]-S-adenosyl-L-methionine and R4 peptide after 8 mins by scintillation counting.
Data set [5] in a line: Cellular uptake in human HeLa cell nucleus after 6 hrs by bright field microscopic analysis. In kind it is ADME, cell-based. In short, it runs like this: as §2
For data set [6], the target named is Protein arginine N-methyltransferase 1 (Homo sapiens) (UniProt Q99873). The conditions noted are these: 4 uM.
Data set [7] in a line: Cellular uptake in human HeLa cell nucleus at 2 to 5 uM after 6 hrs by fluorescent microscopic analysis. In kind it is ADME, cell-based. In short, it runs like this:
as §2

Data set [8] deals with HeLa. The experiment in a line: Cell cycle arrest in human HeLa cells assessed as accumulation at S phase at 1 uM after 24 hrs by propidium iodide staining-based flow cytometric analysis (reference value: 12.2%). The class given is functional. In short, it runs like this:
as §1

The nature of data set [9]: Cellular uptake in human HeLa cell cytoplasmic vesicles at 2 to 5 uM after 6 hrs by fluorescent microscopic analysis. In kind it is ADME, cell-based. In short, it runs like this:
as §2

Data set [10] deals with Protein arginine N-methyltransferase 6 (Homo sapiens, UniProt Q96LA8). The data set can be described thus: Inhibition of His6X-tagged PRMT6 expressed in Escherichia coli BL21(DE3) cells using [14C]-S-adenosyl-L-methionine and histone H3(1-31) peptide after 8 mins by scintillation counting.
Data set [11] deals with Protein arginine N-methyltransferase 5 (Homo sapiens, UniProt O14744). The data set can be described thus: Inhibition of His6X-tagged PRMT5 expressed in Escherichia coli BL21(DE3) cells using [14C]-S-adenosyl-L-methionine and histone H4 peptide after 8 mins by scintillation counting.
The test system of data set [12] is HeLa. The experiment in a line: Induction of apoptosis in human HeLa cells assessed as increase in sub-G1 peak at 2.5 to 5 uM after 48 hrs by propidium iodide staining-based flow cytometric analysis. The class given is functional, cell-based. In short, it runs like this: as §1
A short description of data set [13]: Inhibition of His-tagged PRMT1 Y152A mutant expressed in Escherichia coli BL21(DE3) cells assessed as residual activity using [14C]-S-adenosyl-L-methionine and histone H4 peptide at 4 uM measured after 8 mins by scintillation counting. In short, it runs like this: (§3)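 50 mM HEPES pH 8.0, 0.5 mM DTT, 1 mM EDTA, 50 mM NaCl, 30°C; 2 μM H4(1-20), 5 μM [14C]AdoMet, inhibitor preincubated 5 min, started with 0.05 μM enzyme, 8 min; P81 filter binding, scintillation.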

Data set [14] relates to HeLa. The data set can be described thus: Cell cycle arrest in human HeLa cells assessed as accumulation at G1 phase at 1 uM after 24 hrs by propidium iodide staining-based flow cytometric analysis (reference value: 57.2%). The class given is functional. In short, it runs like this: as §1
Data set [15] is described as follows: Cellular uptake in human HeLa cell around nucleus at 2 to 5 uM after 6 hrs by fluorescent microscopic analysis. The class given is ADME, cell-based. In short, it runs like this: as §2
In data set [16] the target is Protein arginine N-methyltransferase 1 (Homo sapiens) (UniProt Q99873). The experiment in a line: Inhibition of His-tagged PRMT1 expressed in Escherichia coli BL21(DE3) cells assessed as residual activity using [14C]-S-adenosyl-L-methionine and histone H4 peptide at 100 uM after 8 mins by scintillation counting. In short, it runs like this:
as §3

Each structure is given as a SMILES string. Activity calls are given as the source filed them. The rule behind the calls is not given here.

Protein arginine N-methyltransferase 1 (Homo sapiens), sequence (Q99873 whole entry, looked up): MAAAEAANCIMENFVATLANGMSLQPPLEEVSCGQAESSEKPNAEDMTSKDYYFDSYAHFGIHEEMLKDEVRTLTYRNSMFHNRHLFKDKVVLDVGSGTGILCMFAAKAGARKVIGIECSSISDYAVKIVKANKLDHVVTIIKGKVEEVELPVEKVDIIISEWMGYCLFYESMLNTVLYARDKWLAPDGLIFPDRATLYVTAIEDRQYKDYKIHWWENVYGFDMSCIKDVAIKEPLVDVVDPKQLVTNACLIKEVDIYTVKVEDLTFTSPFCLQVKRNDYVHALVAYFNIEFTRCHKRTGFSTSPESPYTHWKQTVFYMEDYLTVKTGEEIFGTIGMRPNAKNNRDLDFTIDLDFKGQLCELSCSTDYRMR
Protein arginine N-methyltransferase 3, sequence (O60678 whole entry): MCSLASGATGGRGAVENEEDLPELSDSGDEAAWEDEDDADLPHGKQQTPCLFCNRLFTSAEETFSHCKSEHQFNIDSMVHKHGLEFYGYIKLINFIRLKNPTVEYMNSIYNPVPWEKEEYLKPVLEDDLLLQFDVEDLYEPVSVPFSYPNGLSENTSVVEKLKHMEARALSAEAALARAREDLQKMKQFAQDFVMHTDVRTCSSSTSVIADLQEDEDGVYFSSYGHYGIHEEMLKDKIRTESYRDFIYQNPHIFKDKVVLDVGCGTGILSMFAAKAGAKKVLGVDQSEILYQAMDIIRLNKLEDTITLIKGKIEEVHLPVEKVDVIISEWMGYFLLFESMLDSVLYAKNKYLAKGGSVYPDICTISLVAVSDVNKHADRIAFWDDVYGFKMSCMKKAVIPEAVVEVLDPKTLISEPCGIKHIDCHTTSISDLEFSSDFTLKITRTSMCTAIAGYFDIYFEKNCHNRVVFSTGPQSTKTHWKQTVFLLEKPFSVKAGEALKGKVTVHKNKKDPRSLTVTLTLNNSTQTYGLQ
Protein arginine N-methyltransferase 5, sequence (O14744 whole entry): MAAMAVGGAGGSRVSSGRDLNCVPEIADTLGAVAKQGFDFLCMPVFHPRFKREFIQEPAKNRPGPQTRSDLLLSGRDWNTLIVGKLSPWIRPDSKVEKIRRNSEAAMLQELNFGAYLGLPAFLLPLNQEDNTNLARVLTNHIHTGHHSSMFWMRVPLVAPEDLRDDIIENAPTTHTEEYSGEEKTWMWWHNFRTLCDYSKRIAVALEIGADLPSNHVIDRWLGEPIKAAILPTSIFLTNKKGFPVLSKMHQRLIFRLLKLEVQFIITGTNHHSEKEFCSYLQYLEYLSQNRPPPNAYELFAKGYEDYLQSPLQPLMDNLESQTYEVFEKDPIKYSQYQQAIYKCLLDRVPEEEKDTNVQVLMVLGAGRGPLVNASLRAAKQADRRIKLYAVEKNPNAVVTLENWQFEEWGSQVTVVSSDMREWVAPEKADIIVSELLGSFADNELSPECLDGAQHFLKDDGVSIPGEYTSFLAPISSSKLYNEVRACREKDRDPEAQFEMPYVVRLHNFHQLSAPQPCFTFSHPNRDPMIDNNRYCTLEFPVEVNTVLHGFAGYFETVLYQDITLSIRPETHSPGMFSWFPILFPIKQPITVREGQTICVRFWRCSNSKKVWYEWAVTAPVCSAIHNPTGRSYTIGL
Protein arginine N-methyltransferase 6, sequence (Q96LA8 whole entry): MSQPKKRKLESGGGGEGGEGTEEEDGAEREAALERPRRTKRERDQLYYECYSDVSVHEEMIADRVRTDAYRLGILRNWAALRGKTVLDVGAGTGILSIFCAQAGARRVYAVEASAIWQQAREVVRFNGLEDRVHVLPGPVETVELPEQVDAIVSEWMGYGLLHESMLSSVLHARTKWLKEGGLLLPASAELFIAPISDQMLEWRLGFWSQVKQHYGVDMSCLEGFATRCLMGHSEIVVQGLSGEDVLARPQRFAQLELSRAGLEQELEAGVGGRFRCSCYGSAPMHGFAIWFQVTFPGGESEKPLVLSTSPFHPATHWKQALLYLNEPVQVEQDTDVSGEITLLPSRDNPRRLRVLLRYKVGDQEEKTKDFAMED

For orientation: IC50 means the concentration that gives 50% inhibition. A high value points to lower potency. The inhibition is the change of the read-out against control, counted positive when it falls. Consider `CCn1/c(=C\C=C\C2=[N+](CC)c3cccc4cccc2c34)c2cccc3cccc1c32.[I-]`, for which the outcome with HeLa [1] and in the data set on HeLa [12] was Active. Further, the Activity in the data set with HeLa [2] is on record as 13.9%; in the data set on HeLa [8], 56.5%; with HeLa [14], 23.6%. Moreover, the Drug uptake entry in data set [3] is recorded as “Active”; in data set [5], “Dose-dependent effect”; in data set [7], “Active”; in [9] it was “Active”; in data set [15] it was “Active”. Further, the IC50 in data set [4] turned out to be 8.3 µM; in data set [10], 12.6 µM; in [11], 9.1 µM. This compound showed an inhibition in data set [6] of 92%. The inhibition entry in data set [13] was “Active”.
With `COc1ccc2c(c1)C(C)(C)C(/C=C/C=C/C=C1\N(C)c3ccc(OC)cc3C1(C)C)=[N+]2C`, the Activity in data set [16] stood at 95%.
Same read-out and setting: the same measure for `CN1\C(=C/C=C(Cl)/C=C/C2=[N+](C)c3ccccc3C2(C)C)C(C)(C)c2ccccc21`: 80%.

(Values after ChEMBL document CHEMBL2046392, “Synthesis and evaluation of carbocyanine dyes as PRMT inhibitors and imaging agents” (Eur J Med Chem, 2012).)
